# Compound activity deposited in PubChem by several laboratories.
# Shown are actives, neighbours in structure and some others; about 3.4% of the full set was active somewhere.
# MC4R ag barr: MC4R agonists recruiting beta-arrestin, primary screen, cell-based, luminescence, agonist arm of biased-ligand search | Melanocortin receptor 4 (Homo sapiens), P32245 | U2OS MC4R beta-arrestin complementation; percent of melanotan II response, DMSO zero | activation, % at 8.9 µM | 360,000 compounds, 0.98% hits | AID 540308, 2011;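 active means activation above a per-plate cutoff, the mean activation of sample wells on that plate plus 3 SD, cut at about 8% in these data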
# Target sequence (P32245 whole entry, looked up): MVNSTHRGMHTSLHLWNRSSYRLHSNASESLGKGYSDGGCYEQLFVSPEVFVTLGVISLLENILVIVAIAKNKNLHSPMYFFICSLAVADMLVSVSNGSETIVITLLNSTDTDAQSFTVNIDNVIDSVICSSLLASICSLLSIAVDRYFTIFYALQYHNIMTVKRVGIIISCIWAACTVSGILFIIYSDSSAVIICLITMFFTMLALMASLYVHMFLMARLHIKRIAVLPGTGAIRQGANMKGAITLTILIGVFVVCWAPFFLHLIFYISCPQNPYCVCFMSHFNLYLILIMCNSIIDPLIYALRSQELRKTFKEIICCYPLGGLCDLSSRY
# HTR2A ag: mouse Htr2a agonists via beta-arrestin recruitment, primary screen, cell-based, luminescence. 5-hydroxytryptamine receptor 2A (Mus musculus), P35363. CHO-K1 mHTR2A beta-arrestin complementation; percent of 30 µM serotonin response. activation, % at 7.6 µM. 360,000 compounds, 0.66% hits. AID 624169, 2012;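 active means activation above a run cutoff, the mean activation of all tested compounds plus 3 SD, cut at about 14% in these data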;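 further: 0% = plate median of compound wells and 100% = 30 µM serotonin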
# ANO1 activ: TMEM16A chloride channel activators or potentiators, primary screen, cell-based, HTS; B-score at 10 µM; HEK293 TMEM16A/YFP-H148Q/I152L, iodide quench fluorescence; stronger effect = lower value; Anoctamin-1 (Mus musculus), Q8BHY3; AID 623877, 2012; 340,000 compounds, 0.3% hits;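 active means fluorescence-ratio B-score plate-corrected deviation score at least 3 library SD below zero, with starting fluorescence score within 5 deviations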;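 further: channel opened by trigger with iodide after compound preincubation; score built on the fluorescence ratio of max minus min over baseline; more negative score means more quench and so TMEM16A activation or potentiation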
# ANO1 block: TMEM16A chloride channel inhibitors, primary screen, cell-based, HTS; HEK293 TMEM16A/YFP iodide influx fluorescence, ionomycin; 310,000 compounds, 1.2% hits; AID 588511, 2011; Anoctamin-1 (Mus musculus), Q8BHY3; normalized B-score (activity score, 25-100; higher = stronger inhibition) at 10 µM;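 active means ratio plate-corrected score three or more library SD toward inhibition, starting fluorescence score within five deviations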;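 further: score derived from kinetic fluorescence span divided by baseline fluorescence per well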
# MC4R antag cAMP: MC4R antagonists of cAMP signaling, primary screen, cell-based, TR-FRET, antagonist arm of biased-ligand search; Melanocortin receptor 4 (Homo sapiens), P32245; MC4R-expressing cells, MTII-stimulated cAMP, LANCE TR-FRET; inhibition, % at 6.5 µM; 360,000 compounds, 0.48% hits; AID 540295, 2011;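 active means inhibition above its plate's cutoff, the mean of tested wells on that plate plus 3 SD, cut at about 29% in these data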;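 further: 0% = Melanotan II alone and 100% = Melanotan II plus saturating MCL0020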
#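 System: U2OS-MC4R stable cell line; Technique: Eu-cAMP/anti-cAMP TR-FRET, emission 671 nm; Repeats: single well per compound; Also added: Melanotan II; Dosing: one concentration, 6.5 µM nominal; Schedule: 30-min compound, 1-h challenge, 1-h detection, room temperature.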
# beta cell repl: inducers of MIN6 beta-cell proliferation, primary screen, ATP luminescence, uHTS | MIN6 cells proliferation, ATPlite luminescence, 48 h; cells starved in 0.2% serum; 100% = growth in 10% serum | proliferation, % at 10 µM | 330,000 compounds, 0.29% hits | AID 2380, 2010;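 active means compounds whose signal lies at least 3.5 SD above the mean of all wells on their plate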;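 further: 0% = DMSO-treated cells in low-serum medium and 100% = 10% serum control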
# cAMP nonselect: nonselective cAMP signaling inhibitors, parental cells, counter-screen for MC4R biased antagonist project, cell-based, TR-FRET, U2OS, forskolin, triplicate; shares compounds with MC4R antag cAMP; LANCE TR-FRET; inhibition, % at 6.5 µM; 1,600 compounds, 26% hits;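 active means mean inhibition over triplicates above the low-control well mean plus 3 SD, set per campaign, cut at about 13% in these data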;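 further: signal is single emission at 671 nm which falls as cellular cAMP rises; 0% = forskolin-stimulated wells and 100% = buffer without forskolin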
# MC4R cAMP antag: MC4R cAMP antagonists, retest, confirmation, cell-based, TR-FRET. MC4R-expressing cells, MTII-stimulated cAMP. inhibition, % at 6.5 µM. shares compounds with MC4R antag cAMP. 1,600 compounds, 27% hits. AID 602195, 2012; in the data active means inhibition above about 29%;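 further: 0% = agonist stimulated wells alone and 100% = agonist stimulated wells plus saturating reference antagonist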
# * = called active by the depositor; i = inactive; · = not tested or not shown.
SMILES,MC4R ag barr,HTR2A ag,ANO1 activ,ANO1 block,MC4R antag cAMP,beta cell repl,cAMP nonselect,MC4R cAMP antag
COc1ccc(NC(=O)COC(=O)C2CC(=O)N(c3ccc(C)cc3)C2)cc1 (centres undefined),1,3,i,i,42*,-2,-1,-3
O=C(NC(=S)NCCN1CCOCC1)c1ccccc1Cl,2,0,i,i,-8,-3,·,·
Cc1cnc(C(=O)OCC(=O)N2C(C)CCCC2C)cn1 (centres undefined),-1,-1,i,·,9,0,·,·
COc1ccc(NC(=O)c2cc(-c3ccc(F)cc3OC)n[nH]2)c(OC)c1,1,-1,·,·,30*,·,4,4
O=C(COC(=O)c1cnc(Cl)c(Cl)c1)NC1CCCC1,-1,3,·,·,29*,·,22*,33*
Cc1cc(C)c(NC(=S)NC(=O)c2ccc(-c3ccccc3)cc2)c(C)c1,-1,0,i,i,32*,·,-12,-17
CCOc1ccccc1NC(=O)COC(=O)CNS(=O)(=O)c1ccc(C)cc1,0,2,i,i,31*,0,17*,35*
COc1cc(/C=N/NC(=O)c2cccnc2)ccc1OS(=O)(=O)c1ccc(C)cc1,-1,-8,i,i,29*,-3,2,5
COc1ccccc1CN1C[C@@H]2C[C@@H](C3=Cc4cccc(OC)c4OC3)N3CCC[C@@]23C1=O,0,6,-4.7*,i,33*,-2,4,0
CCCCNC(=O)C[C@@H]1C[C@@]2(C(=O)OCC)CCCC=C2N(CCC2=CCCCC2)C1=O,·,-6,·,·,·,·,·,·
N/C(=N\OC(=O)c1ccc(Cl)c([N+](=O)[O-])c1)c1ccccc1,-1,7,i,i,44*,-3,22*,36*
Cc1ccc(S(=O)(=O)n2cccc2/C=C/[N+](=O)[O-])cc1,-2,-2,·,·,38*,·,7,5
COc1ccccc1N1CCN(C(=O)c2ccc(-c3nc4ccccc4s3)o2)CC1,3,-6,i,·,-6,-1,·,·
O=c1ccn(C2CCCCC2)c(=O)[nH]1,0,-3,·,·,4,·,·,·
O=C(CN1CCN(S(=O)(=O)c2ccccc2)CC1)NCCc1ccccc1,-1,-3,i,i,0,1,·,·
CC(=O)Nc1ccc(NC(=O)Nc2cccc(Cl)c2)cc1,-1,0,i,i,-2,0,·,·
CCCC1=[N+](CC(=O)c2ccccc2)CCn2cccc21,-1,-2,i,i,29*,-5,2,4
CCOC(=O)N1CCC(N2CCCC(CO)(Cc3cccc(Cl)c3)C2)CC1 (centres undefined),4,0,i,i,34*,-2,-3,-15
COC(=O)c1ccc2c(=O)[nH]c(CCl)nc2c1,-1,0,i,i,30*,-4,5,7
Cn1c(NCCc2ccncc2)nc2cc(-c3cccc(C(F)(F)F)c3)sc2c1=O,-2,5,·,·,6,·,·,·
CCOc1ccccc1NC(=O)c1nc(S(=O)(=O)Cc2ccccc2)ncc1Cl,-5,-1,i,i,33*,-8,5,-24
O=[N+]([O-])c1cc(S(=O)(=O)NCCN2CCOCC2)ccc1Cl,0,-3,i,i,29*,0,5,17
CC(=O)Nc1ccc(OCC(O)Cn2c(CO)nc3ccccc32)cc1 (centres undefined),0,1,i,i,32*,-4,0,8
COc1ccccc1CNC(=O)c1cccc(S(=O)(=O)N2CCCC2)c1,-3,-2,i,·,-1,0,·,·
O=C(COC(=O)CCN1C(=O)c2cccc([N+](=O)[O-])c2C1=O)NCc1ccccc1,-3,10,i,i,33*,-2,6,21
SMILES,MC4R ag barr,HTR2A ag,ANO1 activ,ANO1 block,MC4R antag cAMP,beta cell repl,cAMP nonselect,MC4R cAMP antag
Cc1noc(C)c1C(=O)N1CCC1(C)C(=O)NS(=O)(=O)c1cccc(OC(F)F)c1 (centres undefined),1,4,·,·,6,·,·,·
Nc1ccc(C(=O)Nc2cccc3ncccc23)cc1,0,0,i,i,-2,0,·,·
O=C1N[C@H]2CC=C[C@H]2Nc2ccccc21,0,0,i,·,8,·,·,·
Cc1cc(NC(=O)CSc2nc3ccccc3cc2C#N)no1,0,6,i,i,51*,-2,7,0
CC(=O)c1sc(NC(=O)c2cccc(N3C(=O)CCC3=O)c2)nc1-c1ccccc1,-2,1,i,i,68*,-4,10,1
CC(=O)Oc1ccc2c(=O)c(-c3nc4ccccc4s3)coc2c1,-4,2,i,i,1,-6,·,·
CC1(C)CC(=O)C(C(C2=C(O)CC(C)(C)CC2=O)c2cccs2)C(=O)C1 (centres undefined),1,-3,i,i,30*,0,12,21
NNC(=O)CNC(=O)C12CC3CC(CC(C3)C1)C2,3,-2,i,i,29*,0,-5,-16
CCC1=NN2C(=N)/C(=C\c3cccn3-c3ccc(OC)cc3)C(=O)N=C2S1,-1,2,i,i,26,0,·,·
